Measured values published in article PMC3190289 (Clinical and Experimental Gastroenterology, 2011).
Where two headings read alike, the source gives them in different places.

Legend:
[1] = Plasma pharmacokinetics after single oral doses in healthy subjects; format: in vivo, human; conditions: for Subjects with detectable plasma concentrations: single oral dose; for AUC values in CYP2C19 poor metabolizers relative to overall means: two CYP2C19 poor metabolizer subjects
[2] = Safety analysis: treatment-emergent adverse events after single doses; format: in vivo, human; conditions: healthy subjects; for Incidence of treatment-emergent adverse events: single-dose administration
Summary of the method: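 Open-label two-period crossover in 44 subjects aged 20–54. Each period gave one oral dose after an overnight fast of at least 8 h, with a 60-min postdose fast; washout at least 7 days. All dosed subjects were analysed. A treatment-emergent AE started or worsened after first dose and within 30 days of last dose. Terms were coded to MedDRA 13.1 system organ class and preferred term; the investigator judged relatedness. Results were summarised descriptively per regimen.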

[3] = cited from earlier work
intragastric pH = conditions: cited from earlier work
[4] = postdose, single dose 60 mg, healthy subjects

| Subjects with detectable plasma concentrations ([1]; 12 hours postdose) [%] | Subjects with detectable plasma concentrations ([1]; 16 hours postdose) [%] | Subjects with detectable plasma concentrations ([1]; 24 hours postdose) [%] | Time of first peak of mean plasma concentration-time curve [1, 4] | Time of second peak of mean plasma concentration-time curve [1, 4] [h] | AUC values in CYP2C19 poor metabolizers relative to overall means [1] | Structure (SMILES) | Adverse events considered related to the study drug by the investigator ([2]; single dose) | Incidence of flatulence ([2]; single dose) [%] | Incidence of headache ([2]; single dose) [%] | Incidence of joint injury ([2]; single dose) [%] | Incidence of treatment-emergent adverse events [2] [%] | Time of first peak of plasma concentration-time profile ([3]; after administration) [h] | Half-life [3] [h] | Time of second peak of plasma concentration-time profile ([3]; postdose) [h] | Percentage of time with intragastric pH > 4 (intragastric pH; 0–24 hours after the same dose (60 mg)) | Adverse events reported by two or more subjects ([2]; single dose) | Increase in bioavailability at steady state ([3]; after five days of once-daily dosing) [fold] | Time of maximum plasma concentrations ([3]; postdose) | Percentage of time with intragastric pH > 4 (intragastric pH; 0–24 hours after the same dose (40 mg), ref 10) [%] | Percentage of time with intragastric pH > 4 (intragastric pH; 0–24 hours after the same dose (40 mg), ref 12) [%] |
| --- | --- | --- | --- | --- | --- | --- | --- | --- | --- | --- | --- | --- | --- | --- | --- | --- | --- | --- | --- | --- |
| 100 | 88 | 63 | approximately 2 hours | ~5 | substantially higher | Cc1c(OCC(F)(F)F)ccnc1C[S@@+]([O-])c1nc2ccccc2[nH]1 [dexlansoprazole] | only one adverse event (nausea) | 5 | 9 | 5 | 21 | 1 to 2 | 1 to 2 | 4 to 5 | approximately 60% | – | – | – | – | – |
| 80 | 39 | 9 | – | – | substantially higher | COc1ccc2nc([S@@+]([O-])Cc3ncc(C)c(OC)c3C)[nH]c2c1 [esomeprazole] | – | – | – | – | 14 | – | – | – | – | No adverse event | ~2.5 | approximately 1.6 hours | 54 | 52 |
